According to ChEMBL document CHEMBL5030505, “Assessment of NR4A Ligands That Directly Bind and Modulate the Orphan Nuclear Receptor Nurr1” (J Med Chem, 2020):
Calls of active or inactive are those of the source. The rule behind the calls is not given here.

Legend:
Format in all cases: cell-based
[1] = target: Nuclear receptor subfamily 4 group A member 2 (Homo sapiens) (UniProt P43354); experiment: Modulation of full length human Nurr1 expressed in SKNBE(2) cells co-transfected with luciferase reporter plasmid harboring NBRE response element assessed as increase in luciferase activity incubated for 18 hrs by luciferase-reporter gene assay; conditions: SKNBE2, filed as modulator, dose 0.002-200 µM
Chain of Nuclear receptor subfamily 4 group A member 2 (Homo sapiens) (P43354 whole entry, the tested form may be a part): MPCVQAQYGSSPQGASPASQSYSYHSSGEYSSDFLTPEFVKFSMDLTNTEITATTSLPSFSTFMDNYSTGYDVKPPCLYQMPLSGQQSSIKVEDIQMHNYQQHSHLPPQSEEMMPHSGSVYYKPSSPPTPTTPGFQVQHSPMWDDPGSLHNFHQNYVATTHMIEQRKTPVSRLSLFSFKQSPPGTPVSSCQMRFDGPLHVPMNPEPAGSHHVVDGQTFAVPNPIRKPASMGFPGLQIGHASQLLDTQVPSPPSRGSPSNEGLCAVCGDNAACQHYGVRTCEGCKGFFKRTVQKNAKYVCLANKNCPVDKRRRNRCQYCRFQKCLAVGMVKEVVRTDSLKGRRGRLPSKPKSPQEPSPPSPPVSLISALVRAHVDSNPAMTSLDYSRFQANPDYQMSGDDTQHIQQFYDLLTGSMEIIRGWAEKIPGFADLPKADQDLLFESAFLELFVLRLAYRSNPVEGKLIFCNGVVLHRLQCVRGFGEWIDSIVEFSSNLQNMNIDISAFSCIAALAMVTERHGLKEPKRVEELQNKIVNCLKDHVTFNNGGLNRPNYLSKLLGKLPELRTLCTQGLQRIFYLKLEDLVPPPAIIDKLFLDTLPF

[2] = target: Nuclear receptor subfamily 4 group A member 2 (Homo sapiens) (UniProt P43354); experiment: Modulation of full length human Nurr1 expressed in SKNBE(2) cells co-transfected with RXRalpha and luciferase reporter plasmid harboring NBRE response element assessed as increase in luciferase activity incubated for 18 hrs by luciferase-reporter gene assay; conditions: SKNBE2, filed as modulator, dose 0.0002-200 µM
Method in brief: (§1)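 SK-N-BE(2)-C cells were kept in 1:1 EMEM/F12 with 10% FBS at 37°C and 5% CO2. They were cotransfected with full-length Nurr1 (1 μg), full-length RXRα (1 μg) and 3xNBRE- or 3xNurRE-luc reporter (6 μg) for 18 h, replated at 10,000 cells/well for 4 h, and then treated with ligand or vehicle in quadruplicate for 18 h. The readout was luciferase luminescence as fold over vehicle, reported as mean ± s.e.m. (n=4) from 2 independent experiments, one-way ANOVA.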

HEK-293T = experiment: Cytotoxicity in human HEK293T cells assessed as reduction in cell viability at 0.02 to 200 uM incubated for 18 hrs by Cell Titer-Glo assay; conditions: dose 0.02-200 µM
Method in brief: (§2)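 Cells seeded at 1.5 million per 10-cm dish. Next day they were replated at 10,000 cells/well and rested 4 h. Ligand or vehicle (water, ethanol or DMSO, by ligand) was added in dose-response format in quadruplicate. After 18 h, viability was read by CellTiter-Glo luminescence. Data are mean ± s.e.m., generally representative of 2 independent experiments. One-way ANOVA versus vehicle.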

[3] = target: Nuclear receptor subfamily 4 group A member 2 (Homo sapiens) (UniProt P43354); experiment: Modulation of full length human Nurr1 expressed in PC12 cells co-transfected with RXRalpha and luciferase reporter plasmid harboring NurRE response element assessed as increase in luciferase activity incubated for 18 hrs by luciferase-reporter gene assay; conditions: PC-12, filed as modulator, dose 0.0002-200 µM
Method in brief: (§3)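 PC12 cells were grown at 37°C and 5% CO2 in […] medium with 15% horse serum and 2.5% FBS. They were transfected with full-length Nurr1 (1 μg) plus full-length RXRα (1 μg) and 3xNBRE- or 3xNurRE-luciferase reporter (6 μg) for 18 h, then replated at 10,000 cells/well for 4 h. Ligand or vehicle (water, ethanol or DMSO) was added in quadruplicate for 18 h. Luminescence was read as fold change over vehicle. Results are mean ± s.e.m., n=4, from 2 independent experiments, analysed by one-way ANOVA against vehicle.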

SK-N-BE(2) = experiment: Cytotoxicity in human SKNBE2 cells assessed as reduction in cell viability at 0.02 to 200 uM incubated for 18 hrs by Cell Titer-Glo assay; conditions: dose 0.02-200 µM; method in brief: as §2
[4] = target: Nuclear receptor subfamily 4 group A member 2 (Homo sapiens) (UniProt P43354); experiment: Modulation of full length human Nurr1 expressed in SKNBE(2) cells co-transfected with RXRalpha and luciferase reporter plasmid harboring NurRE response element assessed as increase in luciferase activity incubated for 18 hrs by luciferase-reporter gene assay; conditions: SKNBE2, filed as modulator, dose 0.0002-200 µM; method in brief: as §1
HEK293T = experiment: Modulation of Gal4-fused VP16 expressed in HEK293T cells co-transfected with UAS repoter gene assessed as increase in luciferase activity at 0.02 to 200 uM incubated for 18 hrs by luciferase reporter gene assay; conditions: Human alphaherpesvirus 2, filed as modulator, dose 0.02-200 µM
Method in brief: (§4)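 Cells in 10-cm dishes were transfected with Gal4-VP16 expression plasmid (2 μg) plus 5xUAS-luciferase reporter (2 μg) for 18 h. They were replated at 10,000 cells/well for 4 h, then given ligand or vehicle (water, ethanol or DMSO) in quadruplicate for 18 h. Luciferase was read with Britelite Plus. Fold change is versus vehicle-treated cells, with one-way ANOVA versus vehicle.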

PC-12 [5] = experiment: Cytotoxicity in rat PC-12 cells assessed as reduction in cell viability at 0.02 to 200 uM incubated for 18 hrs by Cell Titer-Glo assay; conditions: pc-12, 18 h, dose 0.02-200 µM; method in brief: as §2
[6] = target: Nuclear receptor subfamily 4 group A member 2 (Homo sapiens) (UniProt P43354); experiment: Modulation of full length human Nurr1 expressed in HEK293T cells co-transfected with RXRalpha and luciferase reporter plasmid harboring NurRE response element assessed as increase in luciferase activity incubated for 18 hrs by luciferase-reporter gene assay; conditions: filed as modulator, dose 0.0002-200 µM
Method in brief: (§5)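 Full-length Nurr1 plasmid, alone (2 μg) or 1 μg plus full-length RXRα (1 μg), cotransfected with 3xNBRE- or 3xNurRE-luciferase reporter (6 μg) using Lipofectamine 2000, 18 h. Cells replated at 10,000/well for 4 h. Four ligand concentrations, or vehicle (water, ethanol or DMSO), added in quadruplicate for 18 h. Luciferase read. Fold change vs vehicle, mean ± s.e.m., one-way ANOVA vs vehicle.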

[7] = target: Nuclear receptor subfamily 4 group A member 2 (Homo sapiens) (UniProt P43354); experiment: Modulation of full length human Nurr1 expressed in PC12 cells co-transfected with luciferase reporter plasmid harboring NBRE response element assessed as increase in luciferase activity incubated for 18 hrs by luciferase-reporter gene assay; conditions: PC-12, filed as modulator, dose 0.002-200 µM
Method in brief: (§6)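 Here PC12 cells (FK-12 medium, 15% horse serum, 2.5% FBS, 37°C, 5% CO2) received full-length Nurr1 (2 μg) without RXRα, plus 3xNBRE- or 3xNurRE-luciferase reporter (6 μg), for 18 h. Cells were replated at 10,000/well for 4 h, then treated with ligand or vehicle in quadruplicate for 18 h. Luciferase luminescence was normalized to vehicle-treated cells. Results are mean ± s.e.m. (n=4) from 2 independent experiments, with one-way ANOVA against vehicle.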

[8] = target: Nuclear receptor subfamily 4 group A member 2 (Homo sapiens) (UniProt P43354); experiment: Modulation of full length human Nurr1 expressed in HEK293T cells co-transfected with luciferase reporter plasmid harboring NBRE response element assessed as increase in luciferase activity incubated for 18 hrs by luciferase-reporter gene assay; conditions: filed as modulator, dose 0.002-200 µM; method in brief: as §5
[9] = target: Nuclear receptor subfamily 4 group A member 2 (Homo sapiens) (UniProt P43354); experiment: Modulation of full length human Nurr1 expressed in PC12 cells co-transfected with RXRalpha and luciferase reporter plasmid harboring NBRE response element assessed as increase in luciferase activity incubated for 18 hrs by luciferase-reporter gene assay; conditions: PC-12, filed as modulator, dose 0.0002-200 µM; method in brief: as §3
PC-12 [10] = experiment: Modulation of Gal4-fused VP16 expressed in PC12 cells co-transfected with UAS repoter gene assessed as increase in luciferase activity at 0.02 to 200 uM incubated for 18 hrs by luciferase reporter gene assay; conditions: Human alphaherpesvirus 2, filed as modulator, dose 0.02-200 µM; method in brief: as §4
[11] = target: Nuclear receptor subfamily 4 group A member 2 (Homo sapiens) (UniProt P43354); experiment: Modulation of full length human Nurr1 expressed in SKNBE(2) cells co-transfected with luciferase reporter plasmid harboring NurRE response element assessed as increase in luciferase activity incubated for 18 hrs by luciferase-reporter gene assay; conditions: SKNBE2, filed as modulator, dose 0.002-200 µM
SKNBE2 = experiment: Modulation of Gal4-fused VP16 expressed in SKNBE(2) cells co-transfected with UAS repoter gene assessed as increase in luciferase activity at 0.02 to 200 uM incubated for 18 hrs by luciferase reporter gene assay; conditions: Human alphaherpesvirus 2, filed as modulator, dose 0.02-200 µM; method in brief: as §4
[12] = target: Nuclear receptor subfamily 4 group A member 2 (Homo sapiens) (UniProt P43354); experiment: Modulation of full length human Nurr1 expressed in HEK293T cells co-transfected with luciferase reporter plasmid harboring NurRE response element assessed as increase in luciferase activity incubated for 18 hrs by luciferase-reporter gene assay; conditions: filed as modulator, dose 0.002-200 µM; method in brief: as §5
[13] = target: Nuclear receptor subfamily 4 group A member 2 (Homo sapiens) (UniProt P43354); experiment: Modulation of full length human Nurr1 expressed in HEK293T cells co-transfected with RXRalpha and luciferase reporter plasmid harboring NBRE response element assessed as increase in luciferase activity incubated for 18 hrs by luciferase-reporter gene assay; conditions: filed as modulator, dose 0.0002-200 µM; method in brief: as §5
[14] = target: Nuclear receptor subfamily 4 group A member 2 (Homo sapiens) (UniProt P43354); experiment: Modulation of full length human Nurr1 expressed in PC12 cells co-transfected with luciferase reporter plasmid harboring NurRE response element assessed as increase in luciferase activity incubated for 18 hrs by luciferase-reporter gene assay; conditions: PC-12, filed as modulator, dose 0.002-200 µM; method in brief: as §6

For `COc1ccc(-c2cc3onc(-c4ccccc4)c3c(=O)n2C)cc1`, the Activity [1] was “Dose-Dependent Effect”, the Activity [2] was “Dose-Dependent Effect” and the Activity (HEK-293T) was “Non-Toxic”. The Activity [3] was “Dose-Dependent Effect”, the Activity (SK-N-BE(2)) was “Non-Toxic” and the Activity [4] was “Dose-Dependent Effect”. For the same compound, the Activity (HEK293T) was “Active”, the Activity (PC-12 [5]) was “Non-Toxic” and the Activity [6] was “Dose-Dependent Effect”. For the same compound, the Activity [7] was “Dose-Dependent Effect”, the Activity [8] was “Dose-Dependent Effect” and the Activity [9] was “Dose-Dependent Effect”. For the same compound, the Activity (PC-12 [10]) was “Active”, the Activity [11] was “Dose-Dependent Effect” and the Activity (SKNBE2) was “Active”. The Activity [12] was “Dose-Dependent Effect”, the Activity [13] was “Dose-Dependent Effect” and the Activity [14] was “Dose-Dependent Effect”.
